Data set [1] relates to NCI-H460. The data set is described as follows: Antiproliferative activity against human NCI-H460 cells assessed as cell viability measured after 72 hrs by MTS method. Type of data set: functional, cell-based. The conditions noted are these: NCI-H460, 72 h. An outline of the steps:
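Log-phase cells plated at 5×10^3–6×10^3 per well for 24 h, then given graded compound concentrations in fresh medium for 72 h, five replicate wells. Medium replaced with medium containing 10% MTS, 30 min or more at 37 °C in dark; OD 490 nm read. IC50 by nonlinear regression; mean ± SD of at least three experiments.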
In general terms: Tetrazolium assays rely on reduction of a dye to a coloured formazan, in cell work by metabolically active cells.

For data set [2], the system named is RKO. Nature of the data set: Induction of apoptosis in human RKO cells assessed as increase in ROS levels at 0.25 uM measured after 24 hrs by DCFH-DA staining based flow cytometry method relative to control. Type of data set: functional. An outline of the steps: (§1)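 Cells at 5×10^5 per well exposed to 0.25 or 0.5 µM for 24 h, then loaded with 5 µM DCFH-DA in serum-free medium 30 min at 37 °C; washed, harvested, read by flow cytometry (ex 488/em 525 nm). ROS given as ratio of treated to control; at least three experiments.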
A general note: Flow cytometry measures light scatter and fluorescence of single cells or particles in a stream.

The subject of data set [3] is SW-620. The data set is described as follows: Induction of apoptosis in human SW-620 cells assessed as increase in ROS levels at 0.25 uM measured after 24 hrs by DCFH-DA staining based flow cytometry method relative to control. The class given is functional. In outline: as §1
A short description of data set [4]: Toxicity against Athymic nude mouse xenografted with SW-620 cells assessed as toxicity in liver at 25 mg/kg per two days, po measured after 20 days by H and E staining method. The class given is organism-based. As to conditions: in vivo, 480 h, time 20 day. In outline:
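At the end of the 20-day oral SW620 xenograft study (25 mg/kg every 2 days, n = 6), heart, liver, spleen, lung and kidney were fixed in 4% paraformaldehyde and embedded in paraffin. 4 μm sections stained with Mayer hematoxylin 5 min and eosin-phloxine 2 min, then examined by light microscopy.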

Usually IC50 stands for the concentration at which inhibition is half-maximal.

With `COc1ccc(S(=O)(=O)Nc2cccnc2Nc2ccc(O)cc2)cc1` [ABT-751], the IC50 in data set [1] turned out to be 2040 nM.

Take `COc1ccc(S(=O)(=O)Nc2cccnc2-c2ccc(C#N)c(F)c2)cc1`: the “fold change (FC)” value in data set [2] and in data set [3] was 1.5 throughout. In data set [4], the Activity result is given as “Non-Toxic”.

(Values after ChEMBL document CHEMBL4819012, “Discovery of novel 2-aryl-3-sulfonamido-pyridines (HoAns) as microtubule polymerization inhibitors with potent antitumor activities” (Eur J Med Chem, 2021).)
